Source: PubChem BioAssay (several laboratories)
NR2E3 ag-1: NR2E3 (human) agonism. 320,000 tested, 0.12% active. GST-NR2E3/biotin-RetCOR TR-FRET, 1536-well. inhibition of corepressor binding, % at 4.78 µM. AID 2300. Q9Y5X4;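 active = percent inhibition above the cutoff of mean plus 3 SD of all tested compounds, set per screening campaign, cut at about 20% in these data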;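 note: 0% = DMSO wells and 100% = biotin wells as full block of FRET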
Target sequence (Q9Y5X4 whole entry, looked up): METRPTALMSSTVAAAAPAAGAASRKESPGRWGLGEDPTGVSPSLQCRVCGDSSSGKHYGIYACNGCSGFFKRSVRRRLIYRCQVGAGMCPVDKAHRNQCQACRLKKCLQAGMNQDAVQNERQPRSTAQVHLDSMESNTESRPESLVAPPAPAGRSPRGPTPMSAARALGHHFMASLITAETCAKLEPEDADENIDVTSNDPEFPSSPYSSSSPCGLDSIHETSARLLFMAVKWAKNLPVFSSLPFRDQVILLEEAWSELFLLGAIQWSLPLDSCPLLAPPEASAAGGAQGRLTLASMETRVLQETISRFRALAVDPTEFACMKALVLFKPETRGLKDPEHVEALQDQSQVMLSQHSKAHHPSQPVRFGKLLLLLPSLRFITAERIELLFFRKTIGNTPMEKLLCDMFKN
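System: GST-NR2E3 and biotin-RetCOR proteins; probe or stimulus: 7 nM biotin-RetCOR; doses: compound at 4.8 µM, single dose; schedule: Compound–protein incubation for 5 h at 4 °C; detection: time-resolved FRET; read-out: percent inhibition; controls: biotin wells as high control, 0.6% DMSO wells as low control; format: 1536-well plates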
NR1D1 modulator: modulates human Rev-erb alpha binding to DNA; Rev-erbα–FITC-DNA binding, fluorescence polarization, 90 min; AID 1259318; 370,000 tested, 0.79% active; activity, % at 10 µM; P20393;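 active = activity above about 14%, limit read from the data; passing the limit was not always enough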;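 note: 0% = DMSO wells with 35 nM protein and 100% = DMSO wells with 750 nM protein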
PG9 Ab binder: small molecules binding HIV-1 gp120 antibody PG9. 360,000 tested, 0.43% active. inhibition, % at 6.7 µM. TR-FRET gp120-PG9 antibody binding. AID 624416; in the data active = inhibition above about 8.5%
NR2E3 ag-2: activates human NR2E3 receptor. inhibition of corepressor binding, % at 3.98 µM. CHO-S Gal4-NCOR/VP16-NR2E3 two-hybrid, luciferase. AID 602229. 360,000 tested, 0.35% active;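 active = inhibition above the mean of all tested compounds plus 3 SD, cut at about 70% in these data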;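 note: 0% = DMSO with NR2E3 transfected cells and 100% = cells lacking NR2E3 construct; higher means lower luciferase signal from less NR2E3 corepressor binding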
MC4R antag cAMP: antagonists of human melanocortin 4 receptor (MC4R). 360,000 tested, 0.48% active. P32245. inhibition, % at 6.5 µM. MC4R-expressing cells, MTII-stimulated cAMP, LANCE TR-FRET. AID 540295;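 active = inhibition above its plate's cutoff, the mean of tested wells on that plate plus 3 SD, cut at about 29% in these data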;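 note: 0% = Melanotan II alone and 100% = Melanotan II plus saturating MCL0020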
Target sequence (P32245 whole entry, looked up): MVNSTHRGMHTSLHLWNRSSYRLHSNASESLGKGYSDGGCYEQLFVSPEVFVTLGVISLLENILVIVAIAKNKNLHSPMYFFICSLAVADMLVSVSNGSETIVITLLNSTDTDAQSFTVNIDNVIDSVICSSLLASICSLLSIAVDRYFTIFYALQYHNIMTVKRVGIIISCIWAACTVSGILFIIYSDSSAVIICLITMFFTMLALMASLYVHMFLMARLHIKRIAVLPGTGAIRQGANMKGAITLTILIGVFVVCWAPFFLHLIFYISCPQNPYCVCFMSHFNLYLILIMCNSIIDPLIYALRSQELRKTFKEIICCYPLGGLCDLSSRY
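System: U2OS cells stably expressing human melanocortin 4 receptor (MC4R). Reagent: Melanotan II challenge after compound preincubation. Doses: 6.5 µM. Times: 30-min compound, 1-h challenge, 1-h detection, room temperature. Measured by: TR-FRET with Eu-cAMP and labeled anti-cAMP, 671 nm. Replicates: singlicate.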
MC4R ag barr: human MC4R agonism via beta-arrestin; 360,000 tested, 0.98% active; activation, % at 8.9 µM; U2OS MC4R beta-arrestin complementation, luminescence; percent of melanotan II response, DMSO zero; P32245;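 active = activation above a per-plate cutoff, the mean activation of sample wells on that plate plus 3 SD, cut at about 8% in these data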
NR2E3 ag conf: NR2E3 agonism confirmed in two-hybrid assay | shares compounds with NR2E3 ag-2 | CHO-S mammalian two-hybrid NR2E3-NCOR, luciferase luminescence | inhibition, % at 3.98 µM | 2,300 tested, 51% active;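 active = average inhibition above a cutoff equal to the mean inhibition of all tested compounds plus one SD, cut at about 70% in these data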;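 note: 0% = DMSO in NR2E3 cells and 100% = DMSO in cells lacking NR2E3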
GAL4-VP16 luc: counter-screen for NR2E3 agonists: GAL4-VP16 reporter inhibitors; CHO-S GAL4-VP16 luciferase reporter, luminescence; inhibition, % at 3.98 µM; 2,300 tested, 29% active; AID 624379; shares compounds with NR2E3 ag-2;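 active = mean inhibition above a cutoff equal to the average over all tested compounds plus one standard deviation, cut at about 70% in these data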;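 note: luciferase from a UAS reporter driven by GAL4-VP16 transactivation; 0% = DMSO with VP16-transfected cells and 100% = DMSO with cells lacking VP16; higher means less reporter light so more repression of VP16 activity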
* marks the source's active call; other numbers are inactive results; x = not tested or not shown. A selection: hits, their analogues and other compounds. The true share with any hit is near 2.7%.

SMILES | NR2E3 ag-1 | NR1D1 modulator | PG9 Ab binder | NR2E3 ag-2 | MC4R antag cAMP | MC4R ag barr | NR2E3 ag conf | GAL4-VP16 luc
Cc1nc2ccc(S(=O)(=O)Nc3cccc(-c4nc5cccnc5s4)c3)cc2s1 | 6 | 2 | 2 | 71* | -2 | 1 | 76* | 45
O=C(c1csc2ccccc12)N1CCN(c2ccc(Cl)c(Cl)c2)CC1 | 2 | 4 | 2 | 57 | -6 | -2 | 81* | 61
Cc1ccc(C(=O)NC(=S)/C=C2\N(C)c3ccccc3C2(C)C)cc1 | 4 | 1 | -1 | 14 | -6 | 4 | x | x
Cc1cc(C(=O)COC(=O)CNS(=O)(=O)c2ccc3ccccc3c2)c(C)n1-c1ccccc1 | 2 | -3 | 2 | -9 | 13 | -2 | x | x
CO/N=C/c1ccc(N2CCN(C(=O)c3ccc(Cl)cc3Cl)CC2)c([N+](=O)[O-])c1 | 1 | 3 | 0 | 76* | 7 | -1 | 91* | 76*
O=C(COC(=O)CN1C(=O)C(=O)c2ccccc21)OCN1C(=O)c2ccccc2C1=O | 2 | 5 | 0 | 6 | -22 | -2 | x | x
COc1ccc(Cl)cc1Cn1c(C)c(C(=O)NCc2cccc([N+](=O)[O-])c2)sc1=O | x | -1 | 0 | 54 | 0 | 0 | 24 | 5
CC(C)=CCN1CCN(Cc2coc3ccc(C)cc3c2=O)CC1CCO (centres undefined) | 2 | -5 | -2 | 7 | 2 | -1 | x | x
Cc1cccn2c(Nc3ccccc3)c(-c3ccccn3)nc12 | -2 | 2 | 0 | 82* | -2 | 0 | 3 | 9
CC(C)CNC(=O)C1(N2C(=O)c3ccccc3C2=O)CCCC1 | x | x | x | 51 | 5 | 0 | -11 | 2
COc1ccc(CCNc2c(C)c(C)nc3ncnn23)cc1 | 1 | -5 | 0 | 93* | 14 | 0 | 94* | 75*
N#Cc1ncccc1CCc1cccc(Cl)c1 | -4 | -3 | -1 | -25 | -2 | -1 | x | x
O=C(NNc1c([N+](=O)[O-])cc(C(F)(F)F)cc1[N+](=O)[O-])c1ccco1 | -4 | -7 | -12 | 61 | 4 | -4 | 69 | 57
Cc1ccc(C(=O)N2CCN3C(=O)c4ccccc4C23c2ccc(Cl)cc2)cc1 (centres undefined) | 2 | 5 | 2 | 74* | 4 | -1 | 44 | 15
COc1ccc(C(c2nnnn2Cc2ccccc2)N2CCN(C(=O)c3ccco3)CC2)cc1OC (centres undefined) | 1 | -2 | 0 | -2 | -1 | -4 | x | x
N#C/C(=C\c1c(Oc2ccccc2F)nc2ccccn2c1=O)C(=O)NC1CCS(=O)(=O)C1 (centres undefined) | -2 | -3 | 0 | -33 | -1 | -1 | x | x
CCCOc1ccc(C2C(C(=O)c3ccc(C)o3)=C(O)C(=O)N2Cc2cccnc2)cc1 (centres undefined) | 12 | x | x | x | x | x | x | x
Fc1ccc(-n2c(-c3ccc4ccccc4n3)n[nH]c2=S)cc1 | 4 | 0 | 1 | -6 | -2 | -3 | x | x
O=C(C1CCC(CNS(=O)(=O)c2cccc3nsnc23)CC1)N1CC=C(c2ccccc2)CC1 (centres undefined) | 2 | -2 | 0 | 50 | 2 | 2 | 88* | 56
CC1Cc2ccccc2N1C(=O)CN1CCC(n2nnc3cc(C(F)(F)F)ccc32)CC1 (centres undefined) | 2 | 9 | 0 | 53 | 2 | 2 | 37 | 16
Cn1c(=O)cc(OCCCC(=O)Nc2ccc3c(c2)OCCO3)c2ccccc21 | 1 | 3 | -1 | -26 | 2 | -3 | x | x
COc1ccc(OC)c(-c2cc(C(=O)Nc3c(C)n(C)n(-c4ccccc4)c3=O)no2)c1 | -2 | 0 | -4 | 51 | -3 | 0 | 13 | 21
O=C(OCC#CCSc1nnc(-c2cccc3ccccc23)o1)c1ccc(C(F)(F)F)cc1 | x | 3 | x | x | x | x | x | x
O=[N+]([O-])c1nn(-c2ccc3c(c2)OCCO3)n(O)c1=Nc1ccccc1 | 2 | 5 | -1 | 95* | -12 | -1 | 83* | 77*
COc1ccc(NS(=O)(=O)c2ccc(NS(=O)(=O)c3cccs3)cc2)c(OC)c1 | 8 | -1 | 0 | -13 | 11 | -1 | x | x
SMILES | NR2E3 ag-1 | NR1D1 modulator | PG9 Ab binder | NR2E3 ag-2 | MC4R antag cAMP | MC4R ag barr | NR2E3 ag conf | GAL4-VP16 luc
Cc1nc(NCCc2ccc(S(N)(=O)=O)cc2)c2c(C)c(C)sc2n1 | -3 | 0 | 0 | 66 | -1 | 0 | 73* | 65
Cc1cccc(CCNS(=O)(=O)c2ccc3c(c2)NC(=O)C(C)S3)c1 (centres undefined) | 3 | 1 | 0 | 52 | -2 | 5 | 33 | 49
Cc1nc2ccc(NS(=O)(=O)c3ccc(F)c(F)c3)cc2s1 | 3 | -2 | 0 | 65 | -5 | 0 | 59 | 46
N#C/C(=N\Nc1ccc(Cl)cc1)C(N)=S | 1 | 6 | -3 | 67 | 2 | -1 | -14 | 5
CC(=O)c1c(C)[nH]c(C(=O)OCc2cccc(C)c2)c1C | 2 | -3 | 0 | 48 | 9 | -1 | 28 | 1
Cc1ccc(Nc2nc(NCc3ccccc3)nc3ccsc23)c(C)c1 | x | 3 | 1 | 57 | -9 | -2 | 42 | 50
CCOC(=O)N=Nc1c2ccccc2c2nc3no[nH]c3nc12 | x | 7 | -5 | 89* | -32 | 1 | 99* | 100*
COc1ccc(C)cc1NC(=O)c1ccccc1NS(=O)(=O)c1ccc(Cl)s1 | 3 | 3 | 0 | 101* | 3 | 0 | 99* | 90*
COc1ccc(Cl)cc1C(=O)Nc1ccc(NC(C)=O)cc1 | 0 | 2 | 0 | -30 | 17 | 0 | x | x
O=C(Nc1ccccc1SC(=O)c1ccccc1)c1ccccc1 | x | 2 | 0 | -82 | -15 | -2 | x | x
Cc1cc(NC(=O)CSc2nc3c(sc4ccccc43)c(=O)n2CCCN2CCOCC2)n[nH]1 | 2 | -4 | -2 | 72* | 9 | 1 | 96* | 20
Cc1ccc(NC(=O)CSc2ccc(C(N)=O)cc2[N+](=O)[O-])cc1C | 1 | 3 | 0 | -14 | 4 | -2 | x | x
O=C1CCN(CCc2ccccc2)CCN1[C@H](COc1ccccc1)c1ccccc1 | -6 | -4 | -3 | 11 | 4 | 2 | x | x
N#C/C(=N\Nc1ccc(Cl)cc1)C(=O)c1ccsc1 | 0 | 3 | -2 | 81* | 10 | -4 | 100* | 88*
Nc1nc2ccc(Cl)cc2cc1C(=O)NCc1ccc(Oc2ccccc2)cc1 | x | x | x | 95* | x | x | 94* | 82*
